Source: PubChem BioAssay
SUMO1-SIM PPI: SUMO1-SIM interaction modulation. SUMO1 binding to a labelled peptide, TR-FRET, 1 h. inhibition, % at 20 µM. 0.33% of 360,000 active. AID 602429; in the data active = inhibition above about 37%
Target sequence (P63165 whole entry, looked up): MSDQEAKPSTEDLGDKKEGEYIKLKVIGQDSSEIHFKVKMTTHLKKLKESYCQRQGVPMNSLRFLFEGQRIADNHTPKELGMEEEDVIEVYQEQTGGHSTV
CSN deneddyl inh: inhibitors of human CSN-mediated cullin deneddylation | Purified CSN, SCF-Nedd8-OG deneddylation, fluorescence polarization | inhibition, % at 12.5 µM | 0.38% of 360,000 active | AID 651999;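 active = pattern-corrected inhibition above about 35%, with an unprinted fluorescence ratio check between 0.5 and 1.5, limit read from the data, passing the limit was not always enough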;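 also: 0% = enzyme with substrate and 100% = substrate without enzyme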
Target sequence (Q92905 whole entry, looked up, one chain of several): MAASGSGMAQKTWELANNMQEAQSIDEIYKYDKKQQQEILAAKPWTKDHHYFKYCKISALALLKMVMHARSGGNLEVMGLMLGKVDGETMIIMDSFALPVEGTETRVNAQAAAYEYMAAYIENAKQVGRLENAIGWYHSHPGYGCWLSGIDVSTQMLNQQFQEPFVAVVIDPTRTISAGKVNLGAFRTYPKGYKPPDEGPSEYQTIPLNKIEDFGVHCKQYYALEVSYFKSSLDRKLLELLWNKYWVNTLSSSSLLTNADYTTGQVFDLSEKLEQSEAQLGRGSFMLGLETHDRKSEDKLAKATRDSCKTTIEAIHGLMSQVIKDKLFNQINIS
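Assay system: purified human Csn5 enzyme expressed in HEK293T cells; Input: 0.24 nM Csn5 enzyme, final concentration; Reagent: 10 nM SCFSkp2-Nedd8OG; Compound dosing: 12.5 µM single point; Times: reaction 90 min, room temperature; Technique: fluorescence polarization readout.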
Rpn11 inh: inhibitors of human proteasome Rpn11; O00487; human 26S proteasome, Ub4-pepOG fluorescence polarization; 20S core pre-blocked with epoxomicin; inhibition, % at 20 µM; 0.59% of 360,000 active; AID 588493;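 active = inhibition at 20 µM, scaled to each plate's controls, above about 33%, limit read from the data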
Target sequence (O00487 whole entry, looked up): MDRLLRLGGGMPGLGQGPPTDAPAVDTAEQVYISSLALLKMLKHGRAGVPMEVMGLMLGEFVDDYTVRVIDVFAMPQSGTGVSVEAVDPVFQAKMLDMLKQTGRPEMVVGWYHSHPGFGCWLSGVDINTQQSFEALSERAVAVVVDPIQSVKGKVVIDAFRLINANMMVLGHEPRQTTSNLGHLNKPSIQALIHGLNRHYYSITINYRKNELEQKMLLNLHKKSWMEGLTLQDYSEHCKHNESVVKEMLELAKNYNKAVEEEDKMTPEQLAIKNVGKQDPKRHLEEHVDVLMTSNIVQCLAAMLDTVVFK
DNMT1 block: inhibitors of human DNMT1; P26358; DNMT1 molecular beacon, Hinp1I cleavage, fluorescence; inhibition (reported as % activation of signal), % at 10 µM; 0.83% of 360,000 active; in the data active = inhibition above about 50%
MT1-MMP act inh: inhibitors of human MT1-MMP activation; 0.061% of 360,000 active; AID 651647; GFP/RFP ratio change, % at 20 µM; P50281; HT1080 RFP-PRO-GFP cells, GFP/RFP ratio fluorescence, overnight; percent of plate control window, DMSO zero;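 active = GFP/RFP ratio change of at least 30% with cell ATP level not reduced by more than half and red fluorescence within 50% of control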
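Assay system: HT1080 RFP-PRO-GFP cells | Dosing: 20 µM single dose, 1% DMSO | Incubation: Cells overnight before dosing, compound overnight, 37 °C, 5% CO2 | Evaluation: GFP/RFP fluorescence ratio | Control set: DMSO-only wells and HT1080 RFP-L50D-GFP cell wells as references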
SKN-1 block: C. elegans SKN-1 inhibition; C. elegans VP596 Pgst-4::GFP/RFP ratio, acrylamide-induced, 24 h; inhibition, % at 21.8 µM; 0.49% of 360,000 active;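 active = interference check ratio from 0.5 to 1.5 plus GFP to RFP signal ratio inhibition reaching or exceeding a fixed threshold, cut at about 30% in these data, passing the limit was not always enough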
Rpn11 confirm: confirmation of human proteasome Rpn11 inhibitors. shares compounds with Rpn11 inh. purified human 26S proteasome, Ub4-pepOG fluorescence polarization; proteasome pretreated with epoxomicin. inhibition, % at 20 µM. 29% of 1,900 active
MMP-2 counter: MMP-2 (human) inhibition counter-screen | 4% of 1,900 active | inhibition, % at 20 µM | shares compounds with Rpn11 inh | recombinant MMP-2, FRET peptide cleavage fluorescence;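 also: human MMP-2 activated beforehand with APMA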
Thrombin FP: counter-screen for RPN11 inhibitors: inhibition of bovine thrombin; AID 602333; 13% of 1,900 active; shares compounds with Rpn11 inh; bovine thrombin cleavage of Ub4-pepOG, fluorescence polarization; inhibition, % at 20 µM;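 active = mean inhibition at least 40% at 20 µM, or signal 3 deviations below plate average, so some actives read negative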;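 also: plate controls were thrombin with DMSO for no effect and buffer wells lacking thrombin for full effect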
Starred values were filed as active, the others as inactive; · = no result shown. Only some compounds are listed: those with a hit (about 2.3% of all), similar ones and a draw of the others. Rule as the data show it, unless noted: active = inhibition above about 40%; inactive = the rest.

SMILES | SUMO1-SIM PPI | CSN deneddyl inh | Rpn11 inh | DNMT1 block | MT1-MMP act inh | SKN-1 block | Rpn11 confirm | MMP-2 counter | Thrombin FP
Cc1cccc(C)c1NC(=O)C1(C)CSCC(=O)N1Cc1cccs1 (stereo not drawn) | 2.1 | 4.5 | · | · | 7.0 | -11.8 | · | · | ·
Cc1csc(-c2nc3ccccc3n2C(C(=O)NC(C)(C)C)c2cc3ccccc3o2)c1 (stereo not drawn) | 1.7 | 7.0 | · | · | -19.2 | -1.2 | · | · | ·
O=C(Cn1c(=O)oc2ccccc21)Nc1ccc(Br)cc1 | 6.2 | -1.7 | 12.2 | 2.4 | 2.6 | -10.6 | · | · | ·
O=C(CSc1nc2[nH]ncc2c(=O)[nH]1)Nc1ccc(Cl)c(Cl)c1 | 22.1 | 1.6 | -1.9 | 0.1 | -5.4 | -13.5 | · | · | ·
Cc1cc(C(F)(F)F)c(C#N)c(SCC(=O)Nc2nc3cc(Br)ccc3s2)n1 | 2.8 | 11.1 | 52.9* | -3.3 | -83.6 | 6.9 | 29.7 | 7.4 | -12.7
O=C(Nc1nc2ccccc2s1)c1ccc(Cl)s1 | 2.0 | -2.1 | -5.6 | 0.0 | -9.1 | 12.6 | · | · | ·
CCc1nc2c(OCCC3CCCCC3)cccn2c1N(C)C(=O)c1cccs1 | 7.3 | -1.4 | 3.2 | -3.6 | -12.0 | 8.1 | · | · | ·
CCCCNC(=O)C1(C)CCCCN1C(=O)c1c(C)noc1C (stereo not drawn) | 2.0 | -3.0 | 1.9 | 0.6 | 3.1 | -16.3 | · | · | ·
O=C(/C=C/c1ccc(F)cc1)Nc1cc(S(=O)(=O)N2CCOCC2)ccc1N1CCOCC1 | -1.8 | 2.5 | 89.8* | 2.4 | -1.2 | 3.5 | 10.3 | 8.1 | 2.3
CC1(C(=O)Nc2cnc3ccccc3c2)CCN1C(=O)C/C=C/c1ccccc1 (stereo not drawn) | -2.5 | 1.2 | 1.0 | 1.8 | -2.5 | 4.4 | · | · | ·
O=[N+]([O-])c1ccc(-c2c(-c3ccccc3)ncc3cc(F)ccc23)cc1 | -20.5 | 6.8 | 11.9 | -1.7 | 1.8 | 15.1 | · | · | ·
CN(CC(=O)Nc1nccs1)S(=O)(=O)c1ccc(F)cc1 | 1.6 | -0.2 | 48.7* | 2.3 | 23.0 | 7.6 | 0.4 | -38.3 | -4.9
FC(F)(F)c1nc(N2CCN(c3ccccc3)CC2)nc2c1CCCCC2 | -4.8 | -1.7 | 47.6* | 5.7 | 2.1 | -5.0 | -10.7 | -30.1 | -11.6
CC1(C(=O)NCc2cccs2)Cc2c(-c3cccc(C(F)(F)F)c3)ccnc2O1 (stereo not drawn) | 4.2 | 13.5 | 4.7 | -2.4 | 1.3 | 3.8 | · | · | ·
CCOC(=O)[C@]12CCCC=C1N(Cc1ccco1)C(=O)[C@H](CC(=O)NCc1ccccc1)C2 | 4.5 | 6.2 | · | · | 0.6 | 6.2 | · | · | ·
C/C(=N\Nc1ccc([N+](=O)[O-])cc1)c1cc2ccccc2o1 | -20.0 | 25.1 | 108.2* | 4.2 | -127.6 | 26.7 | 59.9* | -47.2 | 34.8
COc1ccc(CNc2oc(-c3cccc4ccccc34)nc2P(=O)(OC)OC)cc1 | -3.3 | 8.9 | -0.4 | -1.8 | -1.0 | -4.9 | · | · | ·
COc1ccccc1CNC(=O)Nc1nc(C(N)CCc2ccccc2)cs1 (stereo not drawn) | -9.0 | -0.2 | 1.0 | -8.2 | 1.2 | 4.2 | · | · | ·
Cc1cc2nc(/C=C/c3nc4cc(C)c(C)cc4[nH]3)[nH]c2cc1C | -0.9 | 5.5 | 56.5* | 26.8 | -1.1 | 7.1 | 3.8 | -5.3 | -29.9
CC(C)(C)c1ccc(C(=O)Nc2ccc(S(N)(=O)=O)cc2)cc1 | -0.2 | 0.3 | -1.6 | 0.5 | 3.2 | -2.3 | · | · | ·
CCC(=O)Nc1ccc2c(c1)OC[C@@H](C)N(Cc1cccc(F)c1)C[C@@H](C)[C@@H](OC)CN(C)C2=O | 4.8 | -0.3 | · | · | -1.1 | 8.9 | · | · | ·
CCOc1ccccc1C1N=C(c2ccc(OC)cc2)CC(c2ccccc2O)N1 (stereo not drawn) | -6.4 | 5.3 | 41.8* | -1.3 | -3.9 | 6.0 | -12.7 | -46.0 | -3.6
O=C(CCCN1C(=O)/C(=C\c2cccs2)SC1=S)Nc1ccccn1 | -10.1 | 5.8 | 34.4* | 0.9 | 3.4 | 11.4 | 4.7 | -34.6 | -7.7
CCOc1ccc2nc(SCC(=O)c3ccc(Cl)s3)sc2c1 | -4.5 | 9.5 | 56.5* | 0.1 | 4.4 | 7.7 | -3.8 | -45.6 | 0.2
COc1cc2oc3ccccc3c2cc1N(CC(=O)N(C)C)S(=O)(=O)c1ccccc1 | 13.5 | 5.8 | 115.5* | -4.6 | 6.2 | -13.2 | -1.3 | 20.5 | -14.2
SMILES | SUMO1-SIM PPI | CSN deneddyl inh | Rpn11 inh | DNMT1 block | MT1-MMP act inh | SKN-1 block | Rpn11 confirm | MMP-2 counter | Thrombin FP
COc1cc(OC)c(OC)cc1/C=C1\Oc2cc(OS(C)(=O)=O)ccc2C1=O | -11.0 | 55.1* | 96.7* | 11.2 | -104.6 | 42.4 | 69.2* | 4.6 | -12.1
Cn1c(Oc2cccnc2CN2CCCC2)nc2cc(-c3cccc(C(F)(F)F)c3)sc2c1=O | -21.3 | -1.7 | 7.3 | -6.2 | -0.3 | 13.7 | · | · | ·
Cc1ccc(CO/N=C\Cc2snc(Sc3ncc(C(F)(F)F)cc3Cl)c2C#N)cc1 | -0.7 | 19.9 | 44.7* | -8.5 | -15.5 | 8.0 | 60.1* | 9.7 | 49.1*
COc1ccc2[nH]cc(/C=C/c3cc[n+](C)cc3)c2c1 | -60.3 | 32.5 | 116.5* | -6.3 | -90.1 | -1.9 | 114.1* | -66.1 | 114.2*
NC(=O)c1sc2nc(-c3ccccc3)ccc2c1N | 11.2 | 3.5 | 45.2* | -11.3 | -19.1 | 6.9 | -10.4 | -32.0 | -15.4
COc1cccc(C(O)c2ncc(-c3ccccc3Cl)[nH]2)c1 (stereo not drawn) | 5.9 | 0.0 | -1.7 | -0.4 | 0.3 | 2.7 | · | · | ·
COc1ccc(/C=N/Nc2ccc([N+](=O)[O-])cc2)cc1Cn1cc([N+](=O)[O-])cn1 | -13.9 | 3.8 | 53.8* | -4.5 | 6.4 | 29.3 | -2.9 | -22.8 | -3.8
c1csc(-c2ccc3nncn3c2)c1 | -0.1 | 10.1 | 15.9 | 0.6 | -4.0 | 13.4 | · | · | ·
Cc1sc(NC(=O)c2cccs2)c(C(=O)OC(C)C)c1C | -0.4 | -8.1 | 50.5* | -6.9 | 0.2 | 23.5 | -1.6 | -34.6 | -3.6
C(=C\c1ccccc1)/CN1CCN(C(CCc2ccccc2)c2nnnn2C2CCCC2)CC1 (stereo not drawn) | 4.7 | -1.9 | 6.3 | -4.6 | -1.8 | 9.2 | · | · | ·
CCSC1=N/C(=C\c2ccc3c(c2)OCO3)C(=O)S1 | -10.0 | 6.4 | 41.7* | 3.0 | -20.5 | -30.2 | 73.6* | -25.7 | -53.0
